Measured values from different studies.
KMT5A: N-lysine methyltransferase KMT5A (KMT5A, Homo sapiens, UniProt Q9NQR1)
PRKACA: cAMP-dependent protein kinase catalytic subunit alpha (PRKACA, Bos taurus, UniProt P00517)
LATS1: Serine/threonine-protein kinase LATS1 (LATS1, Homo sapiens, UniProt O95835)
PRKCB: Protein kinase C beta type (PRKCB, Homo sapiens, UniProt P05771)

| Structure (SMILES) | target | read-out | mode | technique | cells | tested at | inhibition [%] |
| --- | --- | --- | --- | --- | --- | --- | --- |
| O=c1c(-c2cc(O)c(O)c(O)c2)coc2cc(O)c(O)c(O)c12 | KMT5A | cell-free assay |  |  |  | 10 µM | 9 |
| O=C1N=C(N2CCCCN2)S/C1=C\c1ccc(F)cc1O | Cholecystokinin receptor type A (CCKAR, Homo sapiens, UniProt P32238) | ligand displacement |  | radioligand |  | 10 µM | 10 |
| Oc1cccc(Nc2nc(-c3ccc(F)cc3F)cs2)c1 | Alpha-2A adrenergic receptor (ADRA2A, Homo sapiens, UniProt P08913) | cell-free assay |  |  |  | 10 µM | -22.5 |
| O=C(O)c1cc(O)c2c(c1)[C@H]([C@H]1c3cc(C(=O)O)cc(O)c3C(=O)c3c(O[C@@H]4O[C@H](CO)[C@@H](O)[C@H](O)[C@H]4O)cccc31)c1cccc(O[C@@H]3O[C@H](CO)[C@@H](O)[C@H](O)[C@H]3O)c1C2=O | KMT5A | cell-free assay |  |  |  | 10 µM | 23 |
| CN(C)C1CCN(CC#Cc2nn(C3CCCC3)c3nc(NCc4ccccc4)ncc23)C1 (stereo not shown) | Dual specificity mitogen-activated protein kinase kinase 6 (MAP2K6, Homo sapiens, UniProt P52564) | enzyme activity | inhibitor | FRET |  | 10 µM | 8 |
| O=C(O)c1ncccc1O | Neutrophil collagenase (MMP8, Homo sapiens, UniProt P22894) | enzyme activity | inhibitor | fluorescence |  | 1 mM | ~50 |
| COc1cc(-c2cc(-c3ccc(N4CCNCC4)cc3)cnc2N)cc(OC)c1OC | Tyrosine-protein kinase ABL1 (ABL1, Homo sapiens, UniProt P00519, E255K) | enzyme activity | inhibitor |  |  | 0.1 µM | 74 |
| CCN(CC)CCNC(=O)c1c(C)[nH]c(/C=C2\C(=O)Nc3ccc(F)cc32)c1C | PRKACA | enzyme activity | inhibitor |  |  | 10 µM | 1 |
| Cn1cncc1C1=CN(c2ncnc3[nH]cnc23)CCS1 | LATS1 | enzyme activity | inhibitor | radiometric |  | 50 nM | 35 |
| CN(C)c1ccc2nc3ccc(=[N+](C)C)cc-3sc2c1 | KMT5A | cell-free assay |  |  |  | 10 µM | 43 |
| COc1ccc(C(=O)c2coc3c2C(=O)C(=O)C=C3)cc1 | Peptide deformylase, mitochondrial (Homo sapiens, UniProt Q9HBH1) | enzyme activity | inhibitor |  |  | 100 µM | ≥ 100 |
| Ic1cccc2cnccc12 | Nicotinamide phosphoribosyltransferase (NAMPT, Homo sapiens, UniProt P43490) | enzyme activity | inhibitor |  |  | 10 µM | -2 |
| COc1cc(NC(C)CCCN)c2ncccc2c1 (stereo not shown) | KMT5A | cell-free assay |  |  |  | 10 µM | 28 |
| Cc1ccc(Nc2nccc(N(C)c3ccc4c(C)n(C)nc4c3)n2)cc1S(N)(=O)=O | PRKACA | enzyme activity | inhibitor |  |  | 0.3 µM | -7 |
| CCCS(=O)(=O)Nc1ccc(F)c(C(=O)c2c[nH]c3ncc(-c4ccc(Cl)cc4)cc23)c1F | PRKCB | enzyme activity | inhibitor |  |  | 1 µM | < 20 |
| O=C(c1ccc(F)cc1)N(Cc1ccccc1)C1CCCCC1 | 5-hydroxytryptamine receptor 3A (HTR3A, Homo sapiens, UniProt P46098) | ligand displacement |  |  |  | 10 µM | -1 |
| CN(C)c1ccc(C(=C2C=CC(=[N+](C)C)C=C2)c2ccc(N(C)C)cc2)cc1 | KMT5A | cell-free assay |  |  |  | 10 µM | 97 |
| CCN1CCN(Cc2ccc(NC(=O)c3ccc(C)c(Oc4ccnc5[nH]ccc45)c3)cc2C(F)(F)F)CC1 | Receptor-interacting serine/threonine-protein kinase 4 (RIPK4, Homo sapiens, UniProt P57078) | target engagement in cells | inhibitor | chemoproteomics | A-375 | 5 µM | -11.6 |
| CCCCC(CC)CNC(=N)NC(=N)NCCCCCCNC(=N)NC(=N)NCC(CC)CCCC (stereo not shown) | KMT5A | cell-free assay |  |  |  | 10 µM | 34 |
| Cn1cnc(Br)c1C1=CN(c2ncnc3[nH]cnc23)CCS1 | LATS1 | enzyme activity | inhibitor | radiometric |  | 2 µM | 97.3 |
| CCN1CCN(Cc2ccc(NC(=O)c3ccc(C)c(/C=C/c4cnc5[nH]ccc5c4OC)c3)cc2C(F)(F)F)CC1 | Serine/threonine-protein kinase greatwall (MASTL, Homo sapiens, UniProt Q96GX5) | target engagement in cells | inhibitor | chemoproteomics | A-375 | 5 µM | -18.6 |
| O=c1c(O)cccc2c([C@H]3Oc4cc(O)cc(O)c4C[C@H]3O)cc(O)c(O)c12 | KMT5A | cell-free assay |  |  |  | 10 µM | 3 |
| COc1cc(NC(C)=O)c(Cl)cc1C(=O)Nc1nccs1 | Androgen receptor (AR, Homo sapiens, UniProt P10275) | cell-free assay |  |  |  | 10 µM | -19.5 |
| O=C1C=C2CC3(O)COc4c(ccc(O)c4O)C3=C2C=C1O (stereo not shown) | KMT5A | cell-free assay |  |  |  | 10 µM | 8 |
| COc1cc2ncnc(Nc3ccc(Oc4ccccc4)cc3C)c2cc1OC | PRKCB | enzyme activity | inhibitor |  |  | 1 µM | 7 |
